Data published in ChEMBL document CHEMBL4270591, “Exploitation of new chalcones and 4H-chromenes as agents for cancer treatment” (Eur J Med Chem, 2018).

Key:
[1] = tested on: MCF7; experiment: Anticancer activity against human MCF7 cells assessed as cell viability at 10 uM after 72 hrs by sulforhodamine B assay relative to control; format: functional; conditions: MCF7, 72 h, read-out: Activity
[2] = tested on: MCF7; experiment: Anticancer activity against human MCF7 cells assessed as cell viability at 30 uM after 72 hrs by sulforhodamine B assay relative to control; format: functional; conditions: MCF7, 72 h, read-out: Activity
[3] = tested on: Hs-578T; experiment: Anticancer activity against human Hs 578T cells assessed as cell viability at 10 uM after 72 hrs by sulforhodamine B assay relative to control; format: functional; conditions: read-out: Activity
[4] = tested on: Hs-578T; experiment: Anticancer activity against human Hs 578T cells assessed as cell viability at 30 uM after 72 hrs by sulforhodamine B assay relative to control; format: functional; conditions: read-out: Activity
[5] = Cytotoxicity against human MCF10A cells assessed as cell viability at 10 uM after 72 hrs by sulforhodamine B assay relative to control; format: cell-based, MCF-10A; conditions: read-out: Activity
[6] = Cytotoxicity against human MCF10A cells assessed as cell viability at 30 uM after 72 hrs by sulforhodamine B assay relative to control; format: cell-based, MCF-10A; conditions: read-out: Activity
[7] = tested on: MCF7; experiment: Anticancer activity against human MCF7 cells after 72 hrs by sulforhodamine B assay; format: functional, cell-based; conditions: MCF7, 72 h
Summary of the method: (§1)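 Cells seeded at 3000 cells/100 µL per well, left to adhere overnight (18-20 h), then exposed to a range of compound concentrations for 72 h. Vehicle control was 0.5% DMSO. Cytotoxicity was read by sulforhodamine B at 490 nm, with 690 nm as background. IC50 came from sigmoidal variable-slope nonlinear regression on log-transformed data, from at least three independent experiments, each in triplicate.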

[8] = tested on: Hs-578T; experiment: Anticancer activity against human Hs 578T cells after 72 hrs by sulforhodamine B assay; format: functional, cell-based; summary of the method: as §1
[9] = tested on: MCF-10A; experiment: Cytotoxicity against human MCF10A cells after 72 hrs by sulforhodamine B assay; format: cell-based; summary of the method: as §1

| Compound | viability at 10 µM [1] | viability at 30 µM [2] | viability at 10 µM [3] | viability at 30 µM [4] | viability at 72 h, 10 µM [5] | viability at 72 h, 30 µM [6] | IC50 [7] | IC50 [8] | IC50 [9] |
| --- | --- | --- | --- | --- | --- | --- | --- | --- | --- |
| COc1cc(Br)cc2c1OC(N)=C(C#N)C2CC(=O)c1ccc(Br)cc1 (stereo not drawn) | 39.7% | 33.1% | – | – | – | – | – | – | – |
| COC(=O)C1=C(N)Oc2ccc(Br)cc2C1CC(=O)c1ccc(Br)cc1 (stereo not drawn) | 72.5% | 34.8% | 90% | 94.8% | 39.9% | 43.2% | – | – | – |
| COc1cc(Br)cc2c1OC(N)=C(C#N)C2CC(=O)c1ccc(Cl)cc1 (stereo not drawn) | 49.6% | 33.3% | 90.7% | 90.7% | 36.8% | 41.6% | – | – | – |
| COc1cccc(C(=O)/C=C/c2cc(Cl)ccc2O)c1 | 38.2% | 26.3% | – | – | – | – | – | – | – |
| N#CC1=C(N)Oc2ccccc2C1CC(=O)c1ccccc1 (stereo not drawn) | 82.7% | 78.6% | – | – | – | – | – | – | – |
| COC(=O)C1=C(N)Oc2ccc(Br)cc2C1CC(=O)c1ccccc1 (stereo not drawn) | 107% | 41.3% | – | – | – | – | – | – | – |
| COc1cccc(C(=O)/C=C/c2cc(Br)cc(OC)c2O)c1 | 77.3% | 63.1% | 74.2% | 69.8% | 33.5% | 47% | – | – | – |
| COc1cccc(C(=O)CC2C(C#N)=C(N)Oc3ccc(Br)cc32)c1 (stereo not drawn) | 51.2% | 34.4% | 71.5% | 37.9% | 101% | 43.7% | 5.94 µM | 10.3 µM | 18.9 µM |
| COC(=O)C1=C(N)Oc2c(OC)cccc2C1CC(=O)c1ccc(Cl)cc1 (stereo not drawn) | 89.8% | 63.8% | – | – | – | – | – | – | – |
| COc1cc(Br)cc(/C=C/C(=O)c2ccc(Br)cc2)c1O | 64.6% | 48.3% | – | – | – | – | – | – | – |
| COc1ccc(O)c(/C=C/C(=O)c2ccc(Cl)cc2)c1 | 86.9% | 29.3% | 106% | 102% | 35.7% | 48% | – | – | – |
| COc1cc(Br)cc(/C=C/C(=O)c2ccccc2)c1O | 67% | 28.1% | 46.9% | 106% | 34.4% | 40.7% | – | – | – |
| Cc1ccc(C(=O)CC2C(C#N)=C(N)Oc3ccc(Br)cc32)cc1 (stereo not drawn) | 69% | 32.3% | 88.8% | 46.3% | 133% | 33.5% | – | – | – |
| COc1cc(Br)cc2c1OC(N)=C(C#N)C2CC(=O)c1ccccc1 (stereo not drawn) | 99.1% | 36.7% | 100% | 155% | 45.9% | 45.9% | – | – | – |
| Cc1ccc(C(=O)CC2C(C#N)=C(N)Oc3ccc(Cl)cc32)cc1 (stereo not drawn) | 85.5% | 49% | 92.3% | 155% | 41.8% | 53.3% | – | – | – |
| COC(=O)C1=C(N)Oc2c(OC)cc(Br)cc2C1CC(=O)c1cccc(OC)c1 (stereo not drawn) | 142% | 94.9% | – | – | – | – | – | – | – |

| Compound | viability at 10 µM [1] | viability at 30 µM [2] | viability at 10 µM [3] | viability at 30 µM [4] | viability at 72 h, 10 µM [5] | viability at 72 h, 30 µM [6] | IC50 [7] | IC50 [8] | IC50 [9] |
| --- | --- | --- | --- | --- | --- | --- | --- | --- | --- |
| COc1cc(Br)cc2c1OC(N)=C(C#N)C2CC(=O)c1ccc(C)cc1 (stereo not drawn) | 116% | 52.8% | – | – | – | – | – | – | – |
| COC(=O)C1=C(N)Oc2ccc(Br)cc2C1CC(=O)c1ccc(Cl)cc1 (stereo not drawn) | 67.6% | 32.4% | – | – | – | – | – | – | – |
| O=C(/C=C/c1cc(F)cc(F)c1O)c1ccccc1 | 110% | 37.6% | 96.5% | 114% | 37.4% | 41.4% | – | – | – |
| Cc1ccc(C(=O)/C=C/c2cc(Br)ccc2O)cc1 | 27.3% | 31.8% | 55.8% | 46.7% | 32.4% | 49.4% | 2 µM | 1.6 µM | 6.52 µM |
| COC(=O)C1=C(N)Oc2c(OC)cc(Br)cc2C1CC(=O)c1ccc(Cl)cc1 (stereo not drawn) | 80.3% | 33.8% | 63% | 90.2% | 40.9% | 47.8% | – | – | – |
| COC(=O)C1=C(N)Oc2c(OC)cc(Br)cc2C1CC(=O)c1ccc(Br)cc1 (stereo not drawn) | 50.2% | 31.9% | – | – | – | – | – | – | – |
| N#CC1=C(N)Oc2ccc(Br)cc2C1CC(=O)c1ccc(Br)cc1 (stereo not drawn) | 47.2% | 34.2% | 67.6% | 93.8% | 32.6% | 43.6% | 7.24 µM | 16.5 µM | 14.7 µM |
| N#CC1=C(N)Oc2c(F)cc(F)cc2C1CC(=O)c1ccccc1 (stereo not drawn) | 99.6% | 76.9% | 92.4% | 144% | 53.8% | 128% | – | – | – |
| Cc1ccc(C(=O)/C=C/c2cc(F)cc(F)c2O)cc1 | 33.9% | 35.3% | – | – | – | – | – | – | – |
| Cc1ccc(C(=O)/C=C/c2cccc(Br)c2)cc1 | 60.4% | 34% | – | – | – | – | – | – | – |
| O=C(/C=C/c1ccccc1O)c1ccccc1 | 71.9% | 32.1% | – | – | – | – | – | – | – |
| COC(=O)C1=C(N)Oc2ccc(Cl)cc2C1CC(=O)c1ccccc1 (stereo not drawn) | 87.2% | 44.2% | – | – | – | – | – | – | – |
| COc1cc(Br)cc(/C=C/C(=O)c2ccc(C)cc2)c1O | 96.8% | 61.5% | 84.6% | 64.2% | 155% | 148% | – | – | – |
| COc1cccc2c1C(=O)c1c(O)c3c(c(O)c1C2=O)C[C@@](O)(C(=O)CO)C[C@@H]3O[C@H]1C[C@H](N)[C@H](O)[C@H](C)O1 [DOXORUBICIN] | – | – | – | – | – | – | – | 0.52 µM | 1.54 µM |
| COc1cc(Br)cc(/C=C/C(=O)c2ccc(Cl)cc2)c1O | 53.3% | 28% | 53.8% | 60.3% | 35.2% | 47.8% | 5.15 µM | 5.33 µM | 12.1 µM |
